System: MS2 coat protein
Test: apparent Kd, MS2 coat protein; higher = weaker binding; RNA-MaP array; FMN 200 µM where present
Summary of the method: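 Stalled E. coli RNA polymerase produced the designs on Illumina sequencing-chip clusters. SNAP-549-labelled MS2 coat protein was added from 0.7 or 1.5 nM, doubling to 3 µM, without and then with constant ligand, in 100 mM Tris-HCl pH 7.5, 80 mM KCl, 4 mM MgCl2, BSA, DTT, yeast tRNA and Tween-20. The apparent Kd is the median of filtered per-cluster fits of green signal normalised to red-channel RNA signal and control-cluster median Fmax.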

[1] = designed as: ON switch for flavin mononucleotide, no ligand
[2] = ligand present: flavin mononucleotide, designed as: ON switch for flavin mononucleotide
[3] = designed as: OFF switch for flavin mononucleotide, no ligand
[4] = ligand present: flavin mononucleotide, designed as: OFF switch for flavin mononucleotide

| Sequence | apparent Kd [1] | apparent Kd [2] | apparent Kd [3] | apparent Kd [4] |
| --- | --- | --- | --- | --- |
| UCAUAUAUACAAGGAUAUCAAUUAUUUACACAUCCUACAUGAGGAUCACCCAUGUUUUAAUAUAUUGAGAAGGUGUAAUGUCGG | 0.0249 µM | 0.0319 µM |  |  |
| UCAUAUUUACAAGGAUAUCAAUUAUUUAUACAUCCUACAUGAGGAUCACCCAUGUUAAUAUAUUUUGAGAAGGUGUAUUGUCGG | 0.0321 µM | 0.0312 µM |  |  |
| UCAUCGUGAGGAUAUUAUCGUAAGUGCAGGGUCUGACUUAGUAAGAAGGCACAUGAGGAUCACCCAUGUCCCUC |  |  | 0.0202 µM | 0.0285 µM |
| UCAUUGUCAGGAUAUCUUAAUAACGGUUCACUGUUUUAUUUGGAGAAGGGACAUGAGGAUCACCCAUGUUCCUG |  |  | 0.0183 µM | 0.0208 µM |
| UCAUUUACCACAGGAUAUAUUCAUAUACAGUUGUUUGGCUCUUACAUGUUAGUAGAAGGGUGCAACAUGAGGAUCACCCAUGUA | 0.298 µM | 0.163 µM |  |  |
| UCCACUACUGAGAAGGGAUACAUAUAAUUCUAGUCAGGAUAUCGAUACAGUGCAGCAUGAGGACAUGAGGAUCACCCAUGUAUU | 0.0189 µM | 0.016 µM |  |  |
| UCCACUACUGAGAAGGGAUACAUAUAAUUUUAGUCAGGAUAUCGAUACAGUGCAGCAUGAGGACAUGAGGAUCACCCAUGUAUU | 0.0223 µM | 0.0152 µM |  |  |
| UCCACUGCUGAGAAGGGAUACAUAUGGUUCUAGUCAGGAUAUCGAUACAGUGCAGCAUGAGGACAUGAGGAUCACCCAUGUAUU | 0.0256 µM | 0.0186 µM |  |  |
| UCCGACCUAGGAUAUACCUGGGCCGCCUCGUGUUAUCACCUACAUGAGGAUCACCCAUGUAGAAGGAGGACGGU |  |  | 0.0467 µM | 0.0641 µM |
| UCCGCAUCUGAGAAGGGAUCUCCGCGGAAGGGAUCAGGAUAUCGGACAUGAGGAUCACCCAUGUGCCGUUAAAGGACACCUGGU |  |  |  | 0.00736 µM |
| UCCGCGCGCGUAGGAUAUACAUGAGGAUCACCCAUGUACCCAUAUGGCUUCCUGAAUCUUGCAAUGUAGAAGGACGCCCGUGGG |  |  | 0.0358 µM | 0.0361 µM |
| UCCGCUAUCUAGAAGGAUAUGCGUAUAUAAACAUGAGGAUCACCCAUGUACCGGCGAAAACCGGUGCAGAAGGUUUAGCUAGUGA | 0.431 µM | 0.0657 µM |  |  |
| UCCUAACAUGAGGAUCACCCAUGUCAGGAUAUGAUACUAUGUACUUCGGUACAUAGUAUCAGAAGGGACAUCCU |  |  | 0.0153 µM | 0.0166 µM |
| UCCUCUGUAUGAGGAUAUCCGAAUACGUGAGGCGCUGCCGGCUCAUCAUCAGGAGAAGGCAUACAUGAGGAUCACCCAUGUCGA |  |  | 0.141 µM | 0.0633 µM |
| UCCUGACAUGAGGAUCACCCAUGUUAGGAUAUGGCUUAGGGCGCGUCUGUGUGUUGGGUUAGAAGGGAUGUGGG |  |  | 0.0176 µM | 0.0168 µM |
| UCCUGGCGAGGAUAUACAAUGUUUUUCACGUUUUGUUUCGAACAUGAGGAUCACCCAUGUAGAAGGUGCUACUG |  |  | 0.0532 µM | 0.0447 µM |
| UCCUUCUGUUGAGGAUAUGUAAGACAGCGACUGCUAUUGCGGCACGCUGAUACAGAAGGCAACAUGAGGAUCACCCAUGUUCAA |  |  | 0.0229 µM | 0.199 µM |
| UCCUUGGUACAGAAGGACCGAGCUCAGUAGCAGGUAGGAUAUGUACAUGAGGAUCACCCAUGUCAGCGGUAAUUACCAGUUUUC |  |  | 0.0575 µM | 0.0242 µM |
| UCCUUGGUACAGAAGGACCGAGCUCCGUAGCAGGUAGGAUAUGUACAUGAGGAUCACCCAUGUCAGCGGUAAUUACCAGUAUUC |  |  | 0.0402 µM | 0.0291 µM |
| UCCUUGUCCUGAGGAUAUCCGCGGUUCCCAUAAGGAGAAGGCAGGACAUGAGGAUCACCCAUGUACCCAGAAAACGUGCAGAGU |  |  | 0.024 µM | 0.156 µM |
| UCGACGAAAGUCGAACGAUGUAGCAGAAGGACAUGAGGAUCACCCAUGUCAGCUGUAACAGCCAUGUAGGAUAUGCUACAUCGC |  |  | 0.00427 µM | 0.0057 µM |
| UCGAUGCGAGGAUAUACAAGGGCAACUACUGCCGCUAUAUAACAUGAGGAUCACCCAUGUAGAAGGCGCAUAUA |  |  | 0.0221 µM | 0.0302 µM |
| UCGCGGGUGCAGAAGGGAUAGGCCUAUUUUCGUGGUAUCCAAACUUAACAUGAGGAUCACCCAUGUCAGGAUAUGCCCACGCGA |  |  | 0.00872 µM | 0.0107 µM |
| UCGGCGCGAGGAUAUGCGGCUGGUGCUUCGGGCCCUCGCGUACAUGAGGAUCACCCAUGUAGAAGGCGCGCCGC |  |  | 0.0322 µM | 0.0386 µM |
| UCGUACAUUCGAGGAUAUCGGUGAUUAAUAAUACGAGAAGGCGAUUUUAGGCAUAAAGCCUUAGACAUGAGGAUCACCCAUGUA | 0.0897 µM | 0.0537 µM |  |  |
| UCGUAUAAGGGCAUUACACAUGAGGAUCACCCAUGUACGUUAGAGGAUAUGCAUUCCAGUCGAACGUAGAAGGUUAGAGAAGGG |  |  | 0.307 µM | 0.268 µM |
| UCGUAUAAGGGCAUUACACAUGAGGAUCACCCAUGUACGUUAGAGGAUAUGCAUUCCAGUUGAACGUAGAAGGCUAGAGAAGGG |  |  | 0.132 µM | 0.129 µM |
| UCGUAUACACAAGGAUAUCGAUGGCUUGUAGAUGCUACAUGAGGAUCACCCAUGUUUUUAUAUUGUGAGAAGGUGUAGUGUCGU | 0.141 µM | 0.221 µM |  |  |

| Sequence | apparent Kd [1] | apparent Kd [2] | apparent Kd [3] | apparent Kd [4] |
| --- | --- | --- | --- | --- |
| UCGUUUUUUGAGGAUAUGCGACGUUCCUUCGUCGUAGAAGGCGAUACAUGAGGAUCACCCAUGUUUAUGGGCAU |  |  | 0.108 µM | 0.138 µM |
| UCUAAUUAGUGAGGAUAUACAUAAUUUAUUACUGUAGAAGGCACAAACCUCAAGACAUGAGGAUCACCCAUGUGGUAUUUAGAU |  |  | 0.158 µM | 0.362 µM |
| UCUAGGGACGCAGGAUAUGGAGUGAGUGUCUAUCACAUGAGGAUCACCCAUGUUUGGGUCUCACGCUAGAAGGGCGAAUGUGGG | 0.357 µM | 0.0635 µM |  |  |
| UCUGCAUAGUCAGGAUAUGCAAAGUAAUGUAUGGAAACAUACAUUACAACAUGAGGAUCACCCAUGUAGAAGGGACUGUGCAGA |  |  | 0.014 µM | 0.013 µM |
| UCUGCCGCCGUGAGGAUAUGCCCAAAGAAAAGCGGGCAGAAGGCACAUGAGGAUCACCCAUGUCCCGCGGUUUU |  |  | 0.018 µM | 0.0384 µM |
| UCUGGGUCUGUGAGGAUAUUGGGUCUGAAAGGGCUCGAGAAGGCACAUGAGGAUCACCCAUGUAAGGGCUCGGG |  |  | 0.0276 µM | 0.0216 µM |
| UCUGGUCGAGGAUAUGCAUUCGUGCUUCGGCACGUAAGGUCACAUGAGGAUCACCCAUGUAGAAGGCGACCAGA |  |  | 0.0196 µM | 0.0359 µM |
| UCUGUCCUUGUCAGGAUAUCGAUGGUAAGACCAUGCGAGAAGGGACAUGAGGAUCACCCAUGUUCGACCUGGGU |  |  | 0.176 µM | 0.222 µM |
| UCUGUUGAAGGAUAUGCGUAAUGAGUUACGGCUCGAGGUCUACAUGAGGAUCACCCAUGUAGAAGGUCAUCAGA |  |  | 0.0164 µM | 0.0159 µM |
| UGAACUAUGUAGAAGGCCCACAUUAAUAUGUAGGGAGGAUAUACAUGAGGAUCACCCAUGUGAAGAGCAAGAGGGUUUAACAGA |  |  | 0.112 µM | 0.143 µM |
| UGAACUAUGUAGAAGGCCCAUAUCUAUAUUUAGGGAGGAUAUACAUGAGGAUCACCCAUGUAUAGAGCGGGUGGACCCGUCACU |  |  | 0.039 µM | 0.0721 µM |
| UGAAGGUAAGGAUAUACAUGAGGAUCACCCAUGUUGUCAUUUCUGUCUGGGCAGGCAUGUAGAAGGUACCUACA |  |  | 0.0264 µM | 0.0873 µM |
| UGACCAGUCCAGAAGGUGACGUCUGCAACUAGUCAAGGAUAUGGGUUGGUUCACGGUCGGCUACAUGAGGAUCACCCAUGUACC | 0.00826 µM | 0.00587 µM |  |  |
| UGAGCGACCACAGGAUAUACUUGGUAAGACCGAGUAGAAGGGUGGAAGAGCGUGCAGUGACAUGAGGAUCACCCAUGUGGUUGU | 0.215 µM | 0.0775 µM |  |  |
| UGAGCUACAGGAUAUACGUGACGACCGUGAGGUCGAAGGUUACAUGAGGAUCACCCAUGUAGAAGGGUAGUUCU |  |  | 0.148 µM | 0.148 µM |
| UGAUAACAUGUAGGAUAUCCAGCAUUGACCAUCGGAGAAGGACAUGAGGAUCACCCAUGUACCGAUACAAUGGGAUAUGGGAAU |  |  | 0.0201 µM | 0.0272 µM |
| UGAUAGCACAGAGGAUAUGCGUAUAGUUAUCACUACAUGAGGAUCACCCAUGUAGAAGGCUGUGCUAUCUAAGUCGGAAACGAC |  |  | 0.00585 µM | 0.00611 µM |
| UGAUAGGACAGAGGAUAUACCGAUAGGAGAUACUAUCGACUAUUCCUCACAUGAGGAUCACCCAUGUAGAAGGCUGUCCUAUCU |  |  | 0.0155 µM | 0.0602 µM |
| UGAUAGGACAGAGGAUAUACGGAUAGGAUCUACUAUCCUCCUUAAAUAACAUGAGGAUCACCCAUGUAGAAGGCUGUCCUAUCU |  |  | 0.0173 µM | 0.039 µM |
| UGAUAGGACAGAGGAUAUGCCGAUAGGAUCUAUUAUCGAAGAAUCCUCACAUGAGGAUCACCCAUGUAGAAGGCUGUCCUAUCU |  |  | 0.00932 µM | 0.0366 µM |
| UGAUCGAAAGAUCAUAGAUUCUGGCAGGAUAUGCAGUAGUUUUAAUUUACAUGAGGAUCACCCAUGUAGAAGGGCUAGAGUCUA |  |  | 0.00633 µM | 0.0074 µM |
| UGAUCGAGAGAUCUUAGAUUCUGGUAGGAUAUAAAACAAUUGCGCUUUACAUGAGGAUCACCCAUGUAGAAGGACUAGAGUCUA |  |  | 0.00672 µM | 0.00596 µM |
| UGAUCGAGAGAUCUUAGAUUCUGGUAGGAUAUACAUUAAAAGCGCUUUACAUGAGGAUCACCCAUGUAGAAGGACUAGAGUCUA |  |  | 0.00751 µM | 0.00942 µM |
| UGAUCGAGAGAUCUUAGAUUCUGGUAGGAUAUACAUUAUGUAUGAUAUACAUGAGGAUCACCCAUGUAGAAGGACUAGAGUCUA |  |  | 0.0062 µM | 0.00939 µM |
| UGAUCUAUGUAGAAGGCCCAUAUCUAUAUUUAGGGAGGAUAUACAUGAGGAUCACCCAUGUAUAGAGCUAGUGGACUAGUCACC |  |  | 0.0209 µM | 0.0471 µM |
| UGCAUCAAUGAAGGAUAUCUAUGUCCAACAUGAGGAUCACCCAUGUUGAGGAUUACCUAUGUGUAGGAGAAGGUCAAUAUAACU | 0.00667 µM | 0.00612 µM |  |  |
| UGCAUGUCAGGAUAUCGUGCAUACAACGAAAGUUCUAUGUGCGAGAAGGGACAUGAGGAUCACCCAUGUCUUCG |  |  | 0.024 µM | 0.0674 µM |

Reference: the EternaBench riboswitch data
